M18AAP inhibitor: PfM18AAP enzyme inhibition. AID 1822. actives 1.2% (n = 290,000). inhibition, % at 7.35 µM. recombinant PfM18AAP, H-Glu-NHMec fluorogenic cleavage;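 active means inhibition above the campaign mean inhibition over all tested compounds plus 3 SD, cut at about 28% in these data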;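 further: 0% = plate median of test compound wells and 100% = 2 mM ZnCl2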
Arrestin-AP2 inh: blocks beta-arrestin peptide binding to AP2 adaptin; FITC-arrestin peptide / GST-AP2 beads, flow cytometry; AP2 beta2 appendage carries R879A mutation; inhibition, % at 10 µM; actives 0.31% (n = 340,000); AID 504490;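 active means inhibition above a set limit, near 3 SD of compounds lacking own fluorescence, cut at about 54% in these data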;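 further: plate controls were DMSO wells for no effect and 5 µM unlabelled arrestin peptide for full effect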
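Material – GST-tagged AP2 beta2-adaptin appendage (R879A) on 4 µm glutathione beads · Probe or stimulus – fluorescein-tagged arrestin peptide at 50 nM final · Timing – 12 min plus 1 h, RT · Detection – bead flow cytometry, FITC channel · Read-out basis – inhibition as reduced fluorescein signal on beads, percent · Medium – PBS plus Tween 20 (0.05%) and BSA (0.1%)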
HGIII-sPLA2 inh: Blocks human group III sPLA2 activity | AID 743126 | actives 0.56% (n = 370,000) | QFRET BODIPY PC-A2 liposome hydrolysis, fluorescence | inhibition, % at 12.2 µM | Q9NZ20;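 active means inhibition above mean plus 3 SD of compounds lying within the high and low control bounds, cut at about 19% in these data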;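 further: 0% = median of test compound wells and 100% = no enzyme DMSO wells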
HTR2A ag: mouse HTR2A agonism via beta-arrestin recruitment | P35363 | CHO-K1 mHTR2A beta-arrestin complementation, luminescence; percent of 30 µM serotonin response | activation, % at 7.6 µM | actives 0.66% (n = 360,000) | AID 624169;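 active means activation above a run cutoff, the mean activation of all tested compounds plus 3 SD, cut at about 14% in these data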;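 further: 0% = plate median of compound wells and 100% = 30 µM serotonin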
Target sequence (P35363 whole entry, looked up): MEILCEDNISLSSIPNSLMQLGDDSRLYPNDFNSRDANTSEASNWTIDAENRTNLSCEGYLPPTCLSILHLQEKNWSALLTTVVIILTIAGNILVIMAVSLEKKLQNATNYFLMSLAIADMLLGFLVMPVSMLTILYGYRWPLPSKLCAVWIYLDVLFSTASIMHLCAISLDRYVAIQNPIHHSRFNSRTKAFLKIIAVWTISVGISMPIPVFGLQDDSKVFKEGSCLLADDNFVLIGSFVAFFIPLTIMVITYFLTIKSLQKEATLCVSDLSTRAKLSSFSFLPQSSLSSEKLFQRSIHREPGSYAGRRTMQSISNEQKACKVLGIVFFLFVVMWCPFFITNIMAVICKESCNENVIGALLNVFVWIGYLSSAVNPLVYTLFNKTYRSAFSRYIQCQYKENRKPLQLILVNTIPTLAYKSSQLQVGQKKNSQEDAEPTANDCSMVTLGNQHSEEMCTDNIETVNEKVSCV
NRP1-CendR mod: alters CendR peptide binding to human NRP-1. FAM-RPARPAR peptide binding to NRP-1, fluorescence polarization. inhibition, % at 25 µM. actives 0.85% (n = 360,000). AID 602438;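 active means inhibition or corrected inhibition above about 18%, plus a signal ratio from 0.5 to 1.5, limit read from the data, passing the limit was not always enough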
Lipid droplet: modulators of hepatic lipid droplet formation. AML12 mouse hepatocytes, oleate lipid droplets, BODIPY imaging. inhibition, % at 6.5 µM. actives 0.4% (n = 240,000). AID 1656;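 active means lipid droplet intensity inhibited by at least 50%, with more than 500 cells counted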
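Technique: fluorescence imaging, 20x objective, two fields per well / Assay system: AML12 hepatocytes (mouse) / Measure: % inhibition of lipid droplet signal / Doses: 6.5 µM single-point dosing / Incubation: overnight exposure / Reagent: 100 µM oleic acid challenge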
Numbers without * were called inactive; nt = no result shown. Rows were chosen to be rich in hits. Some 3.3% of all compounds tested hit in one or more screens of this group.

SMILES	M18AAP inhibitor	Arrestin-AP2 inh	HGIII-sPLA2 inh	HTR2A ag	NRP1-CendR mod	Lipid droplet
CCNC(=S)NNC(=O)c1csc(C)c1	28*	1	8	-1	-4	-4
COc1ccc(OC)c(/C=N/NC(=O)CCc2ccc(O)c(O)c2)c1	31*	17	-13	4	8	-2
C[C@@H](C(=O)Nc1cccnc1)n1c(=O)[nH]c2ccccc2c1=O	4	-4	-3	6	35*	-1
CCOC(=O)c1cccc(NC(=O)CN(C)S(=O)(=O)c2cc(OC)ccc2OC)c1	nt	nt	-6	nt	nt	nt
CCOC(=O)c1ccc(-c2ccc(/C=N/NC(=O)Cc3nnc(N)s3)o2)cc1	29*	-6	-29	-4	-5	22
CC(C)CN1C(=O)[C@]2(CC(=O)N(C)C2c2ccccc2)c2cc(-n3cc(C4=CCCCC4)nn3)ccc21 (stereo partly drawn)	nt	nt	-12	nt	nt	nt
CC1CCCCN1S(=O)(=O)c1ccc(N(C(=O)c2cnccn2)C(C(=O)NC2CCCCC2)c2cccs2)cc1 (stereo not drawn)	6	-4	-6	0	28*	-4
O=C(O)c1ccc(Nc2cc(Cl)c3nonc3c2[N+](=O)[O-])cc1	-57	43	9	6	-6	18
CC(=O)Nc1ccccc1C(=O)C(=O)O	2	1	6	-1	26*	nt
O=C(CS(=O)(=O)c1ccccc1)c1cc2cc(F)ccc2oc1=O	28*	-4	nt	0	-11	-10
COC(=O)CCC(=O)OC1(C)C(=O)C=C2C=C(C3CC3)N(C3CC3)C=C2C1=O (stereo not drawn)	nt	33	2	9	14	nt
CCOc1ccc(CN2CCN(Cc3[nH]c4ccccc4c3C)CC2CCO)cc1 (stereo not drawn)	11	1	-40	-4	38*	-4
COc1cc2c(cc1N)-c1ccc(N)cc1C2=O	nt	nt	18	0	-10	nt
NC(=S)N/N=C/c1ccc(-c2cc(Cl)cc(Cl)c2)o1	1	3	1	1	-48	23
Cc1ccccc1NC(=O)COC(=O)/C=C/c1cccc(C(F)(F)F)c1	-13	3	17	0	-7	1
Cn1c(SCC(=O)NC2CCCCC2)nnc1-c1ccccn1	-12	35	2	6	2	3
CCOc1ccc(CCN2C(=S)N([C@@H](Cc3ccccc3)CN3CCC[C@@H]3CN3C(=S)NC[C@@H]3Cc3ccc(O)cc3)C[C@@H]2CC(C)C)cc1	nt	nt	-8	11	19*	nt
O=C(COC(=O)c1ccc(F)c([N+](=O)[O-])c1)NC(=O)NCc1ccccc1	nt	4	-11	0	22*	nt
C[C@H](CO)N1C[C@H](C)[C@@H](CN(C)Cc2ccc(C(=O)O)cc2)Oc2c(NC(=O)Cc3ccccc3)cccc2C1=O	nt	0	-6	1	30*	nt
CC(=O)Nc1cccc(-c2ccnc3c2CC(C)(C(=O)NCc2ccc(F)c(F)c2)O3)c1 (stereo not drawn)	nt	nt	-12	0	-7	nt
Cc1cccc(OCCC(=O)NNC(=O)Cn2nc(C)cc2C)c1	nt	2	1	1	14	nt
OCc1ccccc1OCc1ccccc1	nt	nt	-3	nt	nt	nt
CCOc1ccc(NC(=O)CSc2nnc(COc3c(C)cccc3C)o2)cc1	6	4	14	-3	24*	-18
CCn1c(NC)cc(=O)n(C)c1=O	4	0	3	-2	21*	28
COc1ccc(C2CC(=O)C(C=NCCO)=C(O)C2)cc1 (stereo not drawn)	-1	3	1	3	-5	-2
SMILES	M18AAP inhibitor	Arrestin-AP2 inh	HGIII-sPLA2 inh	HTR2A ag	NRP1-CendR mod	Lipid droplet
O=C(CSc1nnc(Cc2ccccc2)n1Cc1ccccc1)NCc1ccco1	1	1	0	-3	30*	-12
Cc1cccc(-n2c(-c3ccccc3)c[nH]c2=S)c1C	5	-3	15	10	-2	-8
O=C1C=CC(=O)N1Cc1ccccc1	-129	0	2	18*	-12	5
CCN(CC)c1ccc(-c2nn3c(-c4n[nH]c5c4CCC5)nnc3s2)cc1	-10	15	9	35*	-34	nt
COc1ccc(-c2nc(NC(=O)c3ccc(OCC(=O)N4CCOCC4)c(OC)c3)sc2C)cc1	0	2	1	0	4	96*
CC(C)CN(C(=O)CCCOc1ccc(Cl)cc1Cl)c1c(N)n(Cc2ccccc2)c(=O)[nH]c1=O	nt	-19	-2	-6	-10	nt
C/C(=N\Nc1ccc(C(F)(F)F)cn1)c1ccc(S(=O)(=O)NCc2ccco2)cc1	5	10	-13	3	-2	26
O=C(Nc1ccc(Cl)cc1)c1cc(S(=O)(=O)Nc2ccccn2)ccc1Cl	-4	21	-5	0	24*	-6
Cn1c(SCC(=O)Nc2ccc(F)cc2)nc2c(c1=O)SCC2	-5	-14	7	1	24*	-6
O=C(O)CC12CC3CC(C1)CC(n1ncc(NCC4CCCO4)c(Cl)c1=O)(C3)C2 (stereo not drawn)	7	2	-4	2	25*	-9
CC1(C)CC(=O)c2cnc(N3CCc4ccccc43)nc2C1	-7	8	4	2	28*	12
COc1ccc(CN2C(=O)C(CC(=O)NCc3cccs3)CC(C(=O)N(C)C)=C2C)cc1 (stereo not drawn)	nt	nt	4	-1	-12	nt
O=C(CCCCCN1C(=O)c2ccccc2C1=O)NC1CCCC1	-6	4	1	-8	24*	nt
CCOC(=O)c1cc(-c2ccc(C)cc2)n(CCC(=O)NC(C)CC)c1C (stereo not drawn)	-12	-6	-2	0	-7	0
COc1ccc2cc(/C(C)=N/NC(=S)Nc3cc(S(=O)(=O)N4CCOCC4)ccc3N3CCOCC3)ccc2c1	30*	nt	nt	nt	nt	26
COc1ccc([C@H](OC)[C@@]2(Cc3ccc(O)cc3)N=C(N)N(C)C2=O)cc1	nt	2	3	-1	21*	nt
CCC1COCCS(=O)(=O)N1Cc1cccc(Cl)c1 (stereo not drawn)	-6	0	7	-5	4	nt
O=C(NNC(=O)c1ccccc1Br)c1cccs1	5	3	5	-3	25*	-1
C=C(C)c1cccc(C(C)(C)NC(=O)Nc2ccc(C(C)=O)cc2)c1	6	-7	-13	2	-5	37
O=C(NC(=S)NNS(=O)(=O)c1ccccc1)c1cccnc1	31*	23	5	5	4	-12
CCCCCC(=O)N1C[C@H](n2cc(COC(=O)c3ccccc3)nn2)[C@@H](O)C[C@@H]1c1ccc(OC)cc1	nt	nt	-41	1	-4	nt

Source: PubChem (several laboratories)
